Assay results from ChEMBL document CHEMBL5724801, “EUbOPEN Chemogenomics Library - Multiplex” (2024).
“And” between values parts separate entries of the source, which are not always exact repeats. Equal values may be shown once.

Test system: U2OS
Assay: Multiplex assay against U2OS
Format: toxicity, cell-based
Conditions: human
Method in brief: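 Tubulin, mitochondrial-mass and membrane-permeability phenotypes are per cents of healthy-nucleus cells. Cells were gated by CellPathfinder machine learning into Hoechst high-intensity objects or normal cells, normal cells into healthy, pyknosed or fragmented nuclei, and pyknosed cells into mitotic or apoptotic. Before that, live cells stained at seeding with Hoechst33342, BioTracker Green Microtubule Cytoskeleton Dye, MitoTracker Red and Annexin V Alexa Fluor 680 were imaged on a CQ1 microscope at 37°C and 5% CO2 after compound addition.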

[1] = 12 h, 1 µM, compound concentration 1 uM
[2] = 12 h, 10 µM, compound concentration 10 uM
[3] = 24 h, 1 µM, compound concentration 1 uM
[4] = 24 h, 10 µM, compound concentration 10 uM
[5] = 48 h, 1 µM, compound concentration 1 uM
[6] = 48 h, 10 µM, compound concentration 10 uM

COc1ccc(-n2c(C)c([N+](=O)[O-])c3ccc(O)cc32)cc1
Population Apoptotic (%) [1]: 45.24% and 38.46%
Population Fragmented Nuclei (%) [1]: 0.72% and 4.55%
Population Healthy Nuclei (%) [1]: 89.23% and 88.07%
Population Hoechst High Intensity Objects (%) [1]: 0%
Population Membrane Permeable-Phenotype (%) [1]: 2.14% and 5.16%
Population Mitochondria Different-Phenotype (%) [1]: 0.27% and 4.52%
Population Mitotic Cells (%) [1]: 54.76% and 61.54%
Population Normal (%) [1]: 100%
Population Pyknosed Nuclei (%) [1]: 10.05% and 7.39%
Population Tubulin-Different-Phenotype (%) [1]: 0.8% and 1.29%
Total Cell Count [1]: 418 and 176
Population Apoptotic (%) [2]: 24.32% and 50%
Population Fragmented Nuclei (%) [2]: 1.07% and 1.43%
Population Healthy Nuclei (%) [2]: 90.99% and 84.29%
Population Hoechst High Intensity Objects (%) [2]: 0%
Population Membrane Permeable-Phenotype (%) [2]: 1.42% and 6.78%
Population Mitochondria Different-Phenotype (%) [2]: 0.47% and 5.08%
Population Mitotic Cells (%) [2]: 75.68% and 50%
Population Normal (%) [2]: 100%
Population Pyknosed Nuclei (%) [2]: 7.94% and 14.29%
Population Tubulin-Different-Phenotype (%) [2]: 4.01% and 0%
Population Apoptotic (%) [3]: 52.94% and 48%
Population Fragmented Nuclei (%) [3]: 1.65% and 2.64%
Population Healthy Nuclei (%) [3]: 89.03% and 86.34%
Population Hoechst High Intensity Objects (%) [3]: 0%
Population Membrane Permeable-Phenotype (%) [3]: 0.62% and 4.08%
Population Mitochondria Different-Phenotype (%) [3]: 0.21% and 4.08%
Population Mitotic Cells (%) [3]: 47.06% and 52%
Population Normal (%) [3]: 100%
Population Pyknosed Nuclei (%) [3]: 9.32% and 11.01%
Population Tubulin-Different-Phenotype (%) [3]: 1.03% and 1.53%
Total Cell Count [3]: 547 and 227
Population Apoptotic (%) [4]: 38.64% and 52.38%
Population Fragmented Nuclei (%) [4]: 2.67% and 2.78%
Population Healthy Nuclei (%) [4]: 90% and 85.56%
Population Hoechst High Intensity Objects (%) [4]: 0%
Population Membrane Permeable-Phenotype (%) [4]: 1.67% and 3.9%
Population Mitochondria Different-Phenotype (%) [4]: 0.37% and 3.25%
Population Mitotic Cells (%) [4]: 61.36% and 47.62%
Population Normal (%) [4]: 100%
Population Pyknosed Nuclei (%) [4]: 7.33% and 11.67%
Population Tubulin-Different-Phenotype (%) [4]: 1.67% and 0%
Population Apoptotic (%) [5]: 36.36% and 48.48%
Population Fragmented Nuclei (%) [5]: 2.25% and 2.47%
Population Healthy Nuclei (%) [5]: 88.75% and 88.46%
Population Hoechst High Intensity Objects (%) [5]: 0%
Population Membrane Permeable-Phenotype (%) [5]: 0.69% and 2.48%
Population Mitochondria Different-Phenotype (%) [5]: 0% and 3.42%
Population Mitotic Cells (%) [5]: 63.64% and 51.52%
Population Normal (%) [5]: 100%
Population Pyknosed Nuclei (%) [5]: 9% and 9.07%
Population Tubulin-Different-Phenotype (%) [5]: 0.58% and 1.24%
Total Cell Count [5]: 978 and 364
Population Apoptotic (%) [6]: 56.82% and 55.26%
Population Fragmented Nuclei (%) [6]: 3.3% and 3.1%
Population Healthy Nuclei (%) [6]: 87.91% and 83.79%
Population Hoechst High Intensity Objects (%) [6]: 0%
Population Membrane Permeable-Phenotype (%) [6]: 0.91% and 4.12%
Population Mitochondria Different-Phenotype (%) [6]: 0.11% and 3.7%
Population Mitotic Cells (%) [6]: 43.18% and 44.74%
Population Normal (%) [6]: 100%
Population Pyknosed Nuclei (%) [6]: 8.79% and 13.1%
Population Tubulin-Different-Phenotype (%) [6]: 1.7% and 2.88%

CN(C)Cc1cccc(NC(=C2C(=O)Nc3cc(C(N)=O)ccc32)c2ccccc2)c1
Population Apoptotic (%) [1]: 37.78% and 38.1%
Population Fragmented Nuclei (%) [1]: 1.29% and 3.85%
Population Healthy Nuclei (%) [1]: 87.11% and 82.69%
Population Hoechst High Intensity Objects (%) [1]: 0%
Population Membrane Permeable-Phenotype (%) [1]: 1.78% and 2.33%
Population Mitochondria Different-Phenotype (%) [1]: 0.59% and 5.43%
Population Mitotic Cells (%) [1]: 62.22% and 61.9%
Population Normal (%) [1]: 100%
Population Pyknosed Nuclei (%) [1]: 11.6% and 13.46%
Population Tubulin-Different-Phenotype (%) [1]: 1.18% and 0%
Total Cell Count [1]: 388 and 156
Population Apoptotic (%) [2]: 35.71% and 43.75%
Population Healthy Nuclei (%) [2]: 86.17% and 71.36%
Population Hoechst High Intensity Objects (%) [2]: 0%
Population Membrane Permeable-Phenotype (%) [2]: 3.66% and 11.27%
Population Mitotic Cells (%) [2]: 64.29% and 56.25%
Population Normal (%) [2]: 100%
Population Pyknosed Nuclei (%) [2]: 10.19% and 8.04%
Population Tubulin-Different-Phenotype (%) [2]: 6.48% and 4.93%
Total Cell Count [2]: 412 and 199
Population Apoptotic (%) [3]: 42% and 39.29%
Population Fragmented Nuclei (%) [3]: 1.87% and 0.52%
Population Healthy Nuclei (%) [3]: 88.81% and 84.97%
Population Hoechst High Intensity Objects (%) [3]: 0%
Population Membrane Permeable-Phenotype (%) [3]: 1.89% and 4.27%
Population Mitochondria Different-Phenotype (%) [3]: 0.42% and 6.1%
Population Mitotic Cells (%) [3]: 58% and 60.71%
Population Normal (%) [3]: 100%
Population Pyknosed Nuclei (%) [3]: 9.33% and 14.51%
Population Tubulin-Different-Phenotype (%) [3]: 1.47% and 0.61%
Total Cell Count [3]: 536 and 193
Population Apoptotic (%) [4]: 50.75% and 51.72%
Population Healthy Nuclei (%) [4]: 82.77% and 70.62%
Population Hoechst High Intensity Objects (%) [4]: 0%
Population Membrane Permeable-Phenotype (%) [4]: 2.06% and 8.72%
Population Mitotic Cells (%) [4]: 49.25% and 48.28%
Population Normal (%) [4]: 100%
Population Pyknosed Nuclei (%) [4]: 14.26% and 13.74%
Population Tubulin-Different-Phenotype (%) [4]: 4.88% and 2.68%
Total Cell Count [4]: 470 and 211
Population Apoptotic (%) [5]: 48.91% and 34.38%
Population Fragmented Nuclei (%) [5]: 3.29% and 3.37%
Population Healthy Nuclei (%) [5]: 86.93% and 86.81%
Population Hoechst High Intensity Objects (%) [5]: 0.11% and 0%
Population Membrane Permeable-Phenotype (%) [5]: 1.34% and 2.47%
Population Mitochondria Different-Phenotype (%) [5]: 0.37% and 3.53%
Population Mitotic Cells (%) [5]: 51.09% and 65.62%
Population Normal (%) [5]: 99.89% and 100%
Population Pyknosed Nuclei (%) [5]: 9.78% and 9.82%
Population Tubulin-Different-Phenotype (%) [5]: 1.1% and 0.71%
Total Cell Count [5]: 942 and 326
Population Apoptotic (%) [6]: 57.52% and 51.28%
Population Healthy Nuclei (%) [6]: 81.24% and 71.84%
Population Hoechst High Intensity Objects (%) [6]: 0%
Population Membrane Permeable-Phenotype (%) [6]: 3.41% and 6.53%
Population Mitochondria Different-Phenotype (%) [6]: 0.33% and 7.54%
Population Mitotic Cells (%) [6]: 42.48% and 48.72%
Population Normal (%) [6]: 100%
Population Pyknosed Nuclei (%) [6]: 14.93% and 14.08%
Population Tubulin-Different-Phenotype (%) [6]: 4.88% and 7.04%
Total Cell Count [6]: 757 and 277
